pEC50, pIC50: −log10 of the molar value.
Key:
HEL [1] = assay: Inhibition of cell growth in HEL cells.; format: functional; conditions: Homo sapiens
In short: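 HEL fibroblasts seeded at 5×10^3 cells/well and left to proliferate 24 h, then given compound dilutions in duplicate. Incubated 3 days at 37 °C, 5% CO2; cells counted with a Coulter counter. CC50 is the concentration reducing cell growth by 50%.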

Human alphaherpesvirus 3 [2] = assay: In vitro inhibition of Thymidine Kinase deficient Varicella Zoster Virus (YS/R) plaque formation.; format: functional, organism-based
In short: (§1)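 Confluent HEL fibroblasts infected with VZV at 20 PFU; after a 2-h adsorption, residual virus removed and cells incubated in MEM with 2% FCS containing serial 5-fold compound dilutions, in duplicate. Fixed with ethanol after 5 days at 37 °C, 5% CO2, then Giemsa-stained; plaques counted microscopically. IC50 read graphically from plaque number (% of control); mean of two independent experiments.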

Human betaherpesvirus 5 [3] = assay: In vitro inhibition of HCMV (Davis) plaque formation.; format: functional, organism-based
In short: (§2)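 Confluent HEL fibroblasts infected with HCMV at 100 PFU of cell-free virus; after a 2-h adsorption, residual virus removed and cells incubated in MEM with 2% FCS containing serial 5-fold compound dilutions, in duplicate. Fixed with ethanol after 7 days at 37 °C, 5% CO2, then Giemsa-stained; cytopathic effect scored microscopically. IC50 read graphically from % cytopathicity; mean of two experiments.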

CCRF-CEM = assay: In vitro inhibition of CEM cell proliferation.; format: functional; conditions: Homo sapiens
In short: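 CEM cell proliferation measured alongside the HIV assays; CC50 is the concentration reducing CEM cell proliferation by 50%.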

Human alphaherpesvirus 3 [4] = assay: In vitro inhibition of Thymidine Kinase deficient Varicella Zoster Virus (07/1) plaque formation.; format: functional, organism-based; in short: as §1
Human betaherpesvirus 5 [5] = assay: In vitro inhibition of HCMV (AD-169) plaque formation.; format: functional, organism-based; in short: as §2
HEL [6] = assay: In vitro alteration in cell morphology in HEL cells.; format: functional; conditions: Homo sapiens
In short: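 Normal HEL cells exposed to compounds and examined microscopically; minimum cytotoxic concentration is the lowest giving a detectable change in cell morphology. Duplicate assays.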

Human alphaherpesvirus 3 [7] = assay: In vitro inhibition of Thymidine Kinase-Varicella Zoster Virus(YS) plaque formation.; format: functional, organism-based; in short: as §1
[8] = test system: Human immunodeficiency virus 1; assay: In vitro inhibition of HIV-1(IIIB) cytopathicity in CEM cells.; format: functional, organism-based; conditions: Human immunodeficiency virus 1, CCRF-CEM
In short: (§3)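 CEM cells at 4×10^5 cells/mL infected with HIV-1 IIIB or HIV-2 ROD (stocks from MT-4 supernatants) at ~100 CCID50/mL, then immediately mixed with compound dilutions. Giant cell formation scored microscopically after 4 days; EC50 is the concentration inhibiting it by 50%. Triplicate assays.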

[9] = test system: Human immunodeficiency virus 2; assay: In vitro inhibition of HIV-2(ROD) cytopathicity in CEM cells.; format: functional, organism-based; conditions: Human immunodeficiency virus 2, CCRF-CEM; in short: as §3
Human alphaherpesvirus 3 [10] = assay: In vitro inhibition of Thymidine Kinase-Varicella-Zoster Virus(OKA) plaque formation.; format: functional, organism-based; conditions: Human alphaherpesvirus 3, oka; in short: as §1

| Compound | CC50 (HEL [1]) | pIC50 (Human alphaherpesvirus 3 [2]) | pIC50 (Human betaherpesvirus 5 [3]) | CC50 (CCRF-CEM) | pIC50 (Human alphaherpesvirus 3 [4]) | pIC50 (Human betaherpesvirus 5 [5]) | MCC (HEL [6]) | pIC50 (Human alphaherpesvirus 3 [7]) | pEC50 [8] | pEC50 [9] | pIC50 (Human alphaherpesvirus 3 [10]) |
| --- | --- | --- | --- | --- | --- | --- | --- | --- | --- | --- | --- |
| O=S1(=O)N=C(OCc2ccccc2)c2ccccc2N1Cc1ccccc1 | > 200 µM | 4.70 | 5.15 | 22.2 µM | < 4.30 | 5.15 | 200 µM | < 4.30 | < 5.00 | < 5.00 | < 4.30 |
| O=C1c2ccccc2N(Cc2ccccc2)S(=O)(=O)N1COCc1ccccc1 | > 98 µM | – | – | 100 µM | < 4.92 | – | 49 µM | < 4.92 | 4.82 | 4.70 | < 4.92 |
| C#CCOCN1c2ccccc2C(=O)N(Cc2ccccc2)S1(=O)=O | > 140 µM | 4.44 | – | 23 µM | – | – | 140 µM | – | < 5.10 | < 5.10 | – |
| O=C1c2ccccc2N(Cc2ccccc2Cl)S(=O)(=O)N1Cc1ccccc1Cl | > 200 µM | 5.30 | 4.30 | 40.4 µM | < 4.30 | < 4.30 | > 20 µM | < 4.30 | 4.82 | < 5.00 | < 4.30 |
| O=C1c2ccccc2N(Cc2ccc(Cl)cc2)S(=O)(=O)N1Cc1ccccc1 | > 200 µM | 5.62 | 5.52 | 19.7 µM | 4.96 | 5.40 | > 5 µM | 4.66 | 5.19 | 5.10 | 4.74 |
| O=C1c2ccccc2N(COCc2ccccc2)S(=O)(=O)N1Cc1ccccc1 | > 122 µM | < 4.92 | – | 25 µM | < 4.92 | 4.70 | 122 µM | – | < 5.10 | < 5.10 | – |
| Nc1nc2c(ncn2COCCO)c(=O)[nH]1 [ACYCLOVIR] | > 400 µM | 4.20 | – | – | 4.39 | – | > 150 µM | 5.39 | – | – | 5.34 |
| O=C1c2ccccc2N(Cc2ccccc2)S(=O)(=O)N1Cc1ccc(Cl)cc1 | 121 µM | 5.59 | 5.46 | 27.8 µM | 5.00 | 5.52 | 20 µM | 5.09 | 5.30 | < 5.00 | 5.59 |
| O=C1c2ccccc2N(COCc2ccccc2)S(=O)(=O)N1COCc1ccccc1 | 130 µM | 5.00 | 4.92 | 27.7 µM | < 4.30 | 4.92 | 200 µM | < 4.30 | 4.60 | 4.60 | 4.85 |
| O=C1c2ccccc2N(Cc2ccccc2Cl)S(=O)(=O)N1COCc1ccccc1 | > 50 µM | 5.10 | 5.00 | 22.2 µM | < 4.30 | 5.00 | 200 µM | < 4.30 | < 5.00 | < 5.00 | < 4.30 |
| O=C1c2ccccc2N(Cc2ccccc2Cl)S(=O)(=O)N1Cc1ccccc1 | 88 µM | < 4.70 | 4.92 | 27.9 µM | < 4.70 | 4.82 | 200 µM | < 4.70 | < 5.00 | < 5.00 | < 4.70 |
| Nc1ccn(C[C@@H](CO)OCP(=O)(O)O)c(=O)n1 [CIDOFOVIR] | 317 µM | – | 5.89 | – | – | 6.24 | > 159 µM | – | – | – | – |
| O=C1c2ccccc2N(Cc2cccc(Cl)c2)S(=O)(=O)N1Cc1ccccc1 | > 200 µM | – | < 5.30 | 21.3 µM | 4.52 | < 5.30 | > 5 µM | < 4.30 | 5.26 | < 5.00 | < 4.30 |
| O=C1c2ccccc2N(Cc2ccc(Cl)c(Cl)c2)S(=O)(=O)N1Cc1ccccc1 | > 200 µM | 5.35 | 5.46 | 16.4 µM | 4.57 | 5.48 | 200 µM | < 4.30 | < 5.70 | < 5.70 | < 4.30 |
| O=C(OCOCN1c2ccccc2C(=O)N(Cc2ccccc2)S1(=O)=O)c1ccccc1 | 37 µM | 4.59 | < 4.36 | 100 µM | < 4.36 | 4.54 | 110 µM | < 4.36 | < 4.40 | < 4.40 | < 4.36 |
| O=S1(=O)N=C(OCc2ccccc2)c2ccccc2N1Cc1ccc(Cl)c(Cl)c1 | > 200 µM | < 4.30 | < 4.30 | 30.5 µM | < 4.30 | < 4.30 | 200 µM | < 4.70 | < 5.00 | < 5.00 | < 4.30 |
| O=C1c2ccccc2N(Cc2ccccc2)S(=O)(=O)N1Cc1ccccc1 | > 200 µM | 5.22 | 5.00 | 108 µM | 4.64 | 5.00 | > 50 µM | 4.44 | 4.60 | ≤ 4.30 | 5.13 |
| O=C1c2ccccc2N(Cc2ccc(Cl)cc2)S(=O)(=O)N1Cc1ccc(Cl)cc1 | > 200 µM | 5.62 | 5.49 | 35.8 µM | 4.96 | 5.49 | > 50 µM | 5.42 | < 5.00 | 5.12 | 5.44 |
| O=C1c2ccccc2N(Cc2ccccc2)S(=O)(=O)N1Cc1ccccc1Cl | > 200 µM | < 4.30 | < 4.30 | > 250 µM | < 4.30 | < 4.30 | 200 µM | < 4.70 | < 3.60 | < 3.60 | < 4.30 |
